Source: PubChem BioAssay
In the library only some 3.4% were active in any assay of this set; here they are far more common.
TAAR1 agonist: human TAAR1 agonists, primary screen, Fluo-8 calcium fluorescence, CHO RD-HGA16 cells; Trace amine-associated receptor 1 (Homo sapiens), Q96RJ0; vehicle wells 0%, saturating PEA agonist 100%; activation, % at 3 µM; 0.99% of 360,000 active; AID 624467, 2012;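 active = activation above the mean activation of all test compounds in the run plus 3 SD, cut at about 38% in these data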
Target sequence (Q96RJ0 whole entry, looked up): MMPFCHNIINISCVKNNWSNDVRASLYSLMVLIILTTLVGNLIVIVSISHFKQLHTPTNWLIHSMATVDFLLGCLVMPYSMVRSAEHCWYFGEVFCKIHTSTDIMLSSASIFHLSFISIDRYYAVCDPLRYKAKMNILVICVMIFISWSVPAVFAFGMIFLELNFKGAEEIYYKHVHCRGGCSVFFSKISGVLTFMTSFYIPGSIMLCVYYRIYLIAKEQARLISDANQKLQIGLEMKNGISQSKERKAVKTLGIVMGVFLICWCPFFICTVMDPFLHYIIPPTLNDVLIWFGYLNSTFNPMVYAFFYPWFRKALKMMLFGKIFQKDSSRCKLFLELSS
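Repeats: no replicates (n 1) | Material: CHO-derived RD-HGA16 cells with stable Gα16 and human TAAR1 | Technique: Kinetic Fluo-8 calcium fluorescence | Schedule: 17-24 h seeding, 75 min 37 °C dye, 30 min RT | Evaluation: % activation from peak over basal fluorescence ratio, DMSO-to-PEA scaled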
TRPN1 ag: zebrafish TRPN1 channel agonists, primary screen, cell-based, HEK293, calcium fluorescence; AID 1424, 2008; HEK293 zebrafish TRPN1-YFP, Fluo-8 calcium fluorescence; 100% = response to 87 µM carbachol; 0.18% of 220,000 active; activation, % at 3 µM;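 active = activation above its plate's cutoff, the mean activation of test wells on that plate plus 3 SD, cut at about 19% in these data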;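 note: 0% = DMSO alone and 100% = 87 µM carbachol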
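Material: zebrafish TRPN1-YFP in HEK293 cells; Doses: single test compound dose, 3 µM nominal, 0.3% DMSO; Timing: dye loading 1 h at 37 °C, then 30 min room temperature; Technique: intracellular calcium fluorescence with Fluo-8; Benchmarks: high carbachol 87 µM, low DMSO alone.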
GPR7 antag: GPR7 receptor antagonists, primary screen, cell-based, fluorescence, single concentration; AID 1861, 2009; GPR7-expressing cells, fluorescence antagonist assay; inhibition, % at 4.4 µM; 1.1% of 290,000 active; Neuropeptides B/W receptor type 1 (Homo sapiens), P48145; in the data active = inhibition above about 16%, passing the limit was not always enough;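 note: cells stimulated with the agonist NPW; 0% = agonist with vehicle and 100% = vehicle without agonist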
Target sequence (P48145 whole entry, looked up): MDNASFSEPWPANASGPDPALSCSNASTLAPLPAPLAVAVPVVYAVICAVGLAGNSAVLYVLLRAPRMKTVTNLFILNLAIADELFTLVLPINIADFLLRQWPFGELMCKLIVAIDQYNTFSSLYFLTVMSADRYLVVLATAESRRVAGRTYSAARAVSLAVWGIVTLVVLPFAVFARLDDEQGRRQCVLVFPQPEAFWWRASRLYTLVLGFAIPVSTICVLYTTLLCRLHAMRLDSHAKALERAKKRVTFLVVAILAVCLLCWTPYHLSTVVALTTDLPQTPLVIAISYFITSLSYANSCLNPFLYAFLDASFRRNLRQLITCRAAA
TRPML3 agonist: human TRPML3 channel agonists, primary screen, cell-based, HEK293 TRPML3-YFP, Fluo-8 calcium fluorescence, 3 µM; activation, % at 3 µM; 0.29% of 220,000 active; 100% = the carbachol control signal; Mucolipin-3 (Homo sapiens), Q8TDD5; AID 1448, 2008;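 active = activation above its plate's cutoff, the mean activation of the plate's test wells plus 3 SD, cut at about 12% in these data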;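 note: 0% = DMSO only wells and 100% = carbachol wells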
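system = HEK293 cells stably carrying human TRPML3-YFP | doses = one concentration, 3 µM nominal, 0.3% DMSO | timing = dye loading 1 h 37 °C then 30 min ambient, 125 s read | detection = Fluo-8 calcium dye fluorescence, ex 470-495, em 515-575 nm | benchmarks = high control carbachol 87 µM, low control DMSO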
LANA-H2A inh: blockers of LANA interaction with H2A/H2B – biochemical, FP readout, HTS, primary screen. Protein LANA1 (Human herpesvirus 8 type P (isolate GK18)), Q9QR71. cell-free LANA-H2A/H2B peptide, fluorescence polarization. inhibition, % (concentration not given with the values). 0.6% of 320,000 active. AID 2629, 2010; in the data active = inhibition mostly above about 10%, no sharp cut-off; inactive = mostly below about 6.7%
TAAR1 antag: human TAAR1 antagonists, primary screen, Fluo-8 calcium fluorescence, CHO RD-HGA16 cells; inhibition, % at 3 µM; 1.5% of 360,000 active; AID 624466, 2012; antagonist;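 active = inhibition above a per-plate cutoff, the mean inhibition of test compounds on that plate plus 3 SD, cut at about 49% in these data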;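 note: 0% = DMSO plus EC80 beta-PEA response and 100% = DMSO alone without agonist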
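System: CHO RD-HGA16 cells bearing hTAAR1. Reagent: EC80 β-phenethylamine stimulus. Schedule: seeding 17-24 h prior, 75-min 37 °C, 30-min RT dye loading. Signal: Fluo-8 intracellular calcium dye fluorescence, real-time kinetic reads. Read-out: % inhibition from peak post-agonist over basal fluorescence ratio. Benchmarks: vehicle wells and EC80 agonist wells. Replicates: n of 1.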
TRPN1 counter: zebrafish TRPN1 channel agonists, counter-screen for TRPML3 agonist project, cell-based, HEK293 TRPN1-YFP, Fluo-8 calcium | activation, % at 3 µM | 10% of 310 active | Fluo-8 calcium fluorescence; scaled: carbachol wells 100%, DMSO wells 0% | shares compounds with TRPML3 agonist;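 active = mean activation over replicates above a set limit taken from the earlier TRPN1 channel primary screen, cut at about 19% in these data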;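 note: 100% = carbachol and 0% = 0.3% DMSO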
TRPML3 ag conf: human TRPML3 channel agonists, confirmation, cell-based, HEK293 TRPML3-YFP, Fluo-8 calcium, triplicate; AID 1526, 2009; 80% of 310 active; Fluo-8 calcium fluorescence; 100% set by carbachol, 0% by DMSO; shares compounds with TRPML3 agonist; activation, % at 3 µM;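 active = activation above a set limit derived from the earlier primary screen, cut at about 12% in these data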
The depositor's hits bear a star; . = no result given.

SMILES	TAAR1 agonist	TRPN1 ag	GPR7 antag	TRPML3 agonist	LANA-H2A inh	TAAR1 antag	TRPN1 counter	TRPML3 ag conf
Cc1ccc(-n2nc3c(Cl)nnc(C)c3c2C)cc1	-3	-2	6	13*	-2	-8	-2	0
CCN(C(=O)c1cnc(OC)cc1C(F)(F)F)c1ccc(Cl)cc1Cl	-1	1	-7	39*	-4	-12	18	47*
CC(=O)c1ccc(-c2cnc3c(NC=O)cc(-c4ccccc4Oc4ccccc4)cn23)cc1	-1	.	.	.	.	13	.	.
O=C(c1cc([N+](=O)[O-])cc([N+](=O)[O-])c1)N(Cc1nnc(-c2ccccc2Cl)o1)C1CC1	1	1	-2	-1	3	15	.	.
C=C(C)CN1CCN(S(=O)(=O)c2ccc(C)c(N(C)S(=O)(=O)c3ccc(C)cc3)c2C)CC1	0	2	4	60*	-2	8	-1	78*
C=CCn1c(SCCC)nc(O)cc1=O	61*	1	-3	28*	16*	-17	2	0
Cc1noc(C)c1NC(=O)N(C)C[C@H]1OCc2cn(nn2)CCCC(=O)N([C@H](C)CO)C[C@@H]1C	1	.	.	.	.	-1	.	.
CCc1nnc(NC(=O)COc2ccc(N(C)S(=O)(=O)c3ccc(C)cc3)cc2)s1	13	1	-4	23*	.	-10	2	63*
CC(C)=C1C2CCC1C(C(=O)NCc1ccccc1)C2C(=O)O (stereo not given)	12	1	-4	18*	-2	13	0	4
CN(C)c1ccc(/C=C(/C(=O)c2ccc(Cl)cc2Cl)n2cncn2)cc1	26	15	21	12*	.	20	22*	12*
COc1cccc(NC(=O)Nc2nc(SC)ns2)c1	13	.	-4	.	6	11	.	.
CC(OC(=O)c1cccc(S(=O)(=O)N2CCCC2)c1)C(=O)c1ccccc1 (stereo not given)	-1	.	-6	.	5	-10	.	.
COc1ccc(S(=O)(=O)N2CCCCCC2)cc1N(C)S(=O)(=O)c1ccccc1	5	2	-1	70*	1	3	2	74*
C=CCc1ccc(OCCCNC2CCCC2)c(OC)c1	1	.	.	.	-9	2	.	.
O=C1c2ccccc2CCCC12N=NCC2c1cccc2ccccc12 (stereo not given)	10	-2	-11	56*	0	8	-2	67*
O=C(CN1C(=O)CSc2ccc(S(=O)(=O)N3CCCCCC3)cc21)NCCc1ccccc1	14	.	.	.	.	-2	.	.
Cc1ccc(C2=CC(c3ccc(N(C)C)cc3)n3nnnc3N2)cc1 (stereo not given)	2	15	10	18*	4	-6	2	0
C[C@@H]1CN([C@H](C)CO)C(=O)CCCn2nncc2CO[C@H]1CN(C)Cc1ccccc1	0	.	.	.	.	-1	.	.
COc1ccc(S(=O)(=O)N2CCCCC2)cc1C(C)C	17	3	-19	74*	-3	-8	-2	138*
COc1ccc(CCNC(=O)COc2ccc(N(C)S(=O)(=O)c3ccc(Cl)cc3)cc2)cc1	4	2	6	44*	.	19	3	41*
O=c1cc(C(F)(F)F)[nH]c2c(C(F)(F)F)cccc12	.	5	-12	15*	1	.	29*	13*
Cc1ccc(S(=O)(=O)c2c(C)cc(C)nc2Oc2cccc(C(F)(F)F)c2)cc1	0	0	0	14*	1	22	0	42*
CC(NC(=S)Nc1cccc(C(F)(F)F)c1)C(C)(C)C (stereo not given)	4	13	-4	12*	6	-10	15	7
COc1cccc(Nc2nc3cc(C)ccc3cc2C)c1	-1	.	.	.	.	-1	.	.
Cc1cn([C@H]2C[C@H](O)[C@@H](CNC(=O)[C@@H]3CCCN3Cc3ccccc3)O2)c(=O)[nH]c1=O	0	.	.	.	.	11	.	.
SMILES	TAAR1 agonist	TRPN1 ag	GPR7 antag	TRPML3 agonist	LANA-H2A inh	TAAR1 antag	TRPN1 counter	TRPML3 ag conf
O=C(c1ccc(Cl)c(Cl)c1)N1CCN(c2ccccn2)CC1	4	.	6	.	0	10	.	.
CC1(C(=O)O)CCN1C(=O)c1cccc(C(F)(F)F)c1 (stereo not given)	4	.	.	.	.	1	.	.
Cc1ccc(S(=O)(=O)N2CCCCCC2)cc1[N+](=O)[O-]	14	-1	-4	12*	1	-5	-1	19*
CCn1c(=O)cc(OCC(=O)Nc2ccc(OC)c(OC)c2)c2ccccc21	7	4	-4	23*	-2	1	7	23*
COc1cccc(CNC(=O)c2cc3c(cc2Cl)N2CCCCCC2=NS3(=O)=O)c1	1	.	.	.	6	4	.	.
COc1ccc(CCN2C(=O)CSC2=Nc2ccc(C(C)C)cc2)cc1OC	22	5	5	13*	-2	46	5	14*
CCOc1ccc(-n2cnnn2)cc1S(=O)(=O)Nc1c(C)cccc1C	2	1	-16	18*	-2	7	0	0
Cc1ccc(S(=O)(=O)N(C)c2ccccc2)cc1	0	-2	5	17*	6	6	-2	7
CC(C)(C)n1nc2c(c1NC(=O)c1cccc(Cl)c1)CS(=O)(=O)C2	1	.	5	.	-4	-20	.	.
CCOC(=O)CNC(=O)C1(/C=C/c2ccccc2)CC(=O)N1c1ccc(C)cc1 (stereo not given)	2	.	3	.	0	1	.	.
CCc1ccc(N2CCN(C(=O)c3ccc(OC)c(OC)c3)CC2)cc1	0	5	3	1	-3	1	.	.
COc1ccc(OC)c(S(=O)(=O)N2CCCc3ccccc32)c1	0	-1	-3	48*	-5	-34	-1	56*
CCOc1ccccc1N(CC(=O)NC1CCCCC1)C(=O)c1nsc(Cl)c1Cl	4	-2	13	43*	-1	11	-1	36*
